Experimental data: PMC2943143 (Biochemical pharmacology, 2010)
pIC50, pKi: −log10 of the molar value. Several values for one entry are separate records, joined by “and”; a condition that tells them apart may be missing. Equal entries are not always repeated.

Legend:
human pol κ = target: T1, human pol κ (Homo sapiens, UniProt Q9UBT6); test: Pol assay, pol κ; format: biochemical; details: for pKi: Ki, pol κ
T1 sequence (Q9UBT6 1-560 limits assumed): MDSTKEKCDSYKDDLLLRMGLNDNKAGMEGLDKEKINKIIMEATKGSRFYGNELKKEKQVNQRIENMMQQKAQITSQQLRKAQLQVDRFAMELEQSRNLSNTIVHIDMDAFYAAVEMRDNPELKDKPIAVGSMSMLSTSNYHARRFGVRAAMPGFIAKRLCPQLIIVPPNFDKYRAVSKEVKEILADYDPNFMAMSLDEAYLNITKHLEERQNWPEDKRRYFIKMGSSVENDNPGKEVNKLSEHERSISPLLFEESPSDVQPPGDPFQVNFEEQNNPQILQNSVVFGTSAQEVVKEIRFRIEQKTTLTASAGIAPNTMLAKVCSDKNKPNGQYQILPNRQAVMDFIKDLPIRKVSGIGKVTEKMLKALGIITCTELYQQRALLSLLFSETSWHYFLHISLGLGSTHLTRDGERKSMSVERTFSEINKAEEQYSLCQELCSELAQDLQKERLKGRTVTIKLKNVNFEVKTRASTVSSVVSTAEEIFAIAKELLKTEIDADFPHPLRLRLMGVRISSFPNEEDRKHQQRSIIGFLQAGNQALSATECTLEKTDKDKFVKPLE
How it was run: (§1)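 Test compound was dissolved in DMSO and sonicated 30 s. It was preincubated with enzyme (0.05 unit final) in 50 mM Tris-HCl pH 7.5, 1 mM DTT, 50% glycerol and 0.1 mM EDTA at 0 °C for 10 min. This was added to each enzyme's standard reaction mix with poly(dA)/oligo(dT)18 (A/T = 2/1) template-primer and dTTP substrate, then incubated at 37 °C for 60 min. Activity is given as % of inhibitor-free control.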

human pol δ = human pol δ (Homo sapiens, UniProt P28340); test: Pol assay, human pol δ; format: biochemical
human pol δ, sequence (P28340 whole entry): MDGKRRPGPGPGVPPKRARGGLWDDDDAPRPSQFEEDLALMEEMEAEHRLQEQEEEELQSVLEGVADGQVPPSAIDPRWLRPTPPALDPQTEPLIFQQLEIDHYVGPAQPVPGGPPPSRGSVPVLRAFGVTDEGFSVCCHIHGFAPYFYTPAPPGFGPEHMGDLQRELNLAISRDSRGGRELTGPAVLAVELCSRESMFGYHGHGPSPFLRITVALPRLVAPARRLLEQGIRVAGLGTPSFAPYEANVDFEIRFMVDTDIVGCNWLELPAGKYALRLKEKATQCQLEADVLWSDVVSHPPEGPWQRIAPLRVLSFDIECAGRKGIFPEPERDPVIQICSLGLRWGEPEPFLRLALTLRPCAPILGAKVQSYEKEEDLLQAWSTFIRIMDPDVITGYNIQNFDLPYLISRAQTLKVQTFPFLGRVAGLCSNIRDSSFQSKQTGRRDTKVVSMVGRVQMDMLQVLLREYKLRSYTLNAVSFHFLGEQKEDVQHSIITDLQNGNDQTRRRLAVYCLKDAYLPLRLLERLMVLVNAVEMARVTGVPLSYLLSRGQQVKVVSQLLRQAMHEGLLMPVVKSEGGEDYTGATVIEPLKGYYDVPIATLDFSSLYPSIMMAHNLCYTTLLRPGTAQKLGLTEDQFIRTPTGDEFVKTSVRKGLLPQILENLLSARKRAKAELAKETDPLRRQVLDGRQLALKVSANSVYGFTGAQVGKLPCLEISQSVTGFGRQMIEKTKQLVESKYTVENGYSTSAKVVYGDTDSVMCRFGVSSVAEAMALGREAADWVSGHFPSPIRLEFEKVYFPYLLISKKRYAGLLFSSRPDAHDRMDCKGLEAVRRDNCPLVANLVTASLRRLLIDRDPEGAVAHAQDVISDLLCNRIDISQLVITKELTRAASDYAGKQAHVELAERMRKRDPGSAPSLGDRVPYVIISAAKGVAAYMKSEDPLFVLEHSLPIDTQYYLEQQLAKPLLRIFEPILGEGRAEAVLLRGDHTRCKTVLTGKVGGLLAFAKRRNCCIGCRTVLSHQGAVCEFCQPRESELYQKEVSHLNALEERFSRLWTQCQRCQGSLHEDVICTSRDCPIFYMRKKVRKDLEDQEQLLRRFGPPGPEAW
How it was run: as §1

del-1 pol λ (133–575) = del-1 pol λ (133–575) (Homo sapiens, UniProt Q9UGP5); test: Pol assay, del-1 pol λ mutant; format: biochemical; details: dose-response, Fig. 4B
del-1 pol λ (133–575), sequence (Q9UGP5 133-575): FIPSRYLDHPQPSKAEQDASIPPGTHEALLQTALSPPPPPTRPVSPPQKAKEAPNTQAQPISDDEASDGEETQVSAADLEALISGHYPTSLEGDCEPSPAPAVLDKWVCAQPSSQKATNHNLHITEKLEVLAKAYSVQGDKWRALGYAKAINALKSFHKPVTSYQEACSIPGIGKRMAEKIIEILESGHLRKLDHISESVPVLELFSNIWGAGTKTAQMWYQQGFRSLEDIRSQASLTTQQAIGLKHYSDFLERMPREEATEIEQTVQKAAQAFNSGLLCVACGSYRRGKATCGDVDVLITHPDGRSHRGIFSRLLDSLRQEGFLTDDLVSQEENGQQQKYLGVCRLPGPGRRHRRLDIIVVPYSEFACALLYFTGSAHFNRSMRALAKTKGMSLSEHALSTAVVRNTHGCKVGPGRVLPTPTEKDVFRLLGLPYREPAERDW
How it was run: as §1

del-2 pol λ (245–575) = del-2 pol λ (245–575) (Homo sapiens, UniProt Q9UGP5); test: Pol assay, del-2 pol λ mutant; format: biochemical
del-2 pol λ (245–575), sequence (Q9UGP5 245-575): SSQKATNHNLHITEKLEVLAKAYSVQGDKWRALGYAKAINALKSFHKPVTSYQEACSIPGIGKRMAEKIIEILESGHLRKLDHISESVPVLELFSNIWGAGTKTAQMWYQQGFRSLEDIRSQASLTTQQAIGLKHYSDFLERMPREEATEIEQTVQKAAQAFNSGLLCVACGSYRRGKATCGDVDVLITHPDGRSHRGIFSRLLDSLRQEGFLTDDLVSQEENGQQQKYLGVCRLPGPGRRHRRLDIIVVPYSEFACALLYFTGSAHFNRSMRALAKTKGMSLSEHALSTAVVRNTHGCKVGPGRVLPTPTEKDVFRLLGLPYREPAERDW
How it was run: as §1

T4 pol = T4 pol (Enterobacteria phage T4, UniProt P04415); test: Pol assay, T4 pol; format: biochemical; details: supplemental Fig. S1A
T4 pol, sequence (P04415 whole entry): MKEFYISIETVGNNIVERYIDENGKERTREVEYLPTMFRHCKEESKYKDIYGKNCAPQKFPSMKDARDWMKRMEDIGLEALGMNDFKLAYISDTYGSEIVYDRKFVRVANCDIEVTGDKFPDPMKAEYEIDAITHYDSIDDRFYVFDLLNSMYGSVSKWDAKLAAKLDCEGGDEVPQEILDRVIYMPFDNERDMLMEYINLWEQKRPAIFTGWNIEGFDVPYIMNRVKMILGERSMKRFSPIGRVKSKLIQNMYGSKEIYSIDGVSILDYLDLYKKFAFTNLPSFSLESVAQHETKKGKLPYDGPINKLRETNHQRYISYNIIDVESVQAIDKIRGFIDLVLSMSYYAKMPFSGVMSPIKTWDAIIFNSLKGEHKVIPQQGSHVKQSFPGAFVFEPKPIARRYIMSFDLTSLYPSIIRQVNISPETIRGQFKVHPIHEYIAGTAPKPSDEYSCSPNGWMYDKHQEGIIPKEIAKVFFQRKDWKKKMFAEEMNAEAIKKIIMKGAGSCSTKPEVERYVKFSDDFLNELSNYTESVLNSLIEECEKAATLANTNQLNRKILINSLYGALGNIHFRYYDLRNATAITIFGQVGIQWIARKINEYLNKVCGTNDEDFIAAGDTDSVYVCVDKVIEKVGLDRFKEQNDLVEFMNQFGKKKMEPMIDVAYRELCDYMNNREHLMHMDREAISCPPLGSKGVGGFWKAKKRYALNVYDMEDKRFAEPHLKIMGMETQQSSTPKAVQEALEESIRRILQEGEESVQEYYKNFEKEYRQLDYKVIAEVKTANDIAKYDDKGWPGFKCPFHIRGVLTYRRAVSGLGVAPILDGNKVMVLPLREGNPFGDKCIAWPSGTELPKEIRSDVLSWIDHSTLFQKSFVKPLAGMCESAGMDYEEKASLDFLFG
How it was run: as §1

human topoisomerase I = human topoisomerase I (Homo sapiens, UniProt P11387); test: DNA topoisomerase I assay; format: biochemical; details: highest tested concentration 1 μM, supplemental Fig. S1B
human topoisomerase I, sequence (P11387 whole entry): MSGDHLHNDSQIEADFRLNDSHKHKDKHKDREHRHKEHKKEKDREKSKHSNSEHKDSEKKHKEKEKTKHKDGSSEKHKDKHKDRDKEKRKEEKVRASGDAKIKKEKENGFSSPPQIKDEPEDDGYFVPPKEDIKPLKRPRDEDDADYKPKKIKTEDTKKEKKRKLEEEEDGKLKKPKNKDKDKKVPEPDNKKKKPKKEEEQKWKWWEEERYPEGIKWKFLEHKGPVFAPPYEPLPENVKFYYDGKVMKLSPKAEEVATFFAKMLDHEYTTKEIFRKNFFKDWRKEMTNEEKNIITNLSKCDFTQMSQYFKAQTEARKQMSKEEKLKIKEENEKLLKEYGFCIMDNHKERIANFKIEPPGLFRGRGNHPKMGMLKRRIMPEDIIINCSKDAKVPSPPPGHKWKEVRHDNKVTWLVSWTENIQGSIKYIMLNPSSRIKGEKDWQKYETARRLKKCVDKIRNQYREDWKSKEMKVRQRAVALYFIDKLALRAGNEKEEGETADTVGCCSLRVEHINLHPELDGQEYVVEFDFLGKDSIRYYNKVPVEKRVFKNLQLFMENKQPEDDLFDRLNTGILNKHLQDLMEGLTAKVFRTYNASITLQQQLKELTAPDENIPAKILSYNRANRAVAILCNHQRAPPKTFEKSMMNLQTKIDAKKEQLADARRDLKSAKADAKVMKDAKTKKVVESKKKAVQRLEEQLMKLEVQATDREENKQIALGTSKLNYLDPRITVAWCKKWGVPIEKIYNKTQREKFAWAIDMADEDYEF
How it was run: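 Topoisomerases I and II were purified from human placenta, and DNase I came from bovine pancreas. Each activity was measured in a standard assay following the supplier's specifications.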

[1] = system: calf thymus double-stranded DNA (dsDNA); test: Thermal transition of DNA; format: binding; details: 15 μM compound, calf thymus dsDNA 6 μg/ml, pH 7.0
How it was run: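 Calf thymus dsDNA (6 μg/ml) in 0.1 M sodium phosphate pH 7.0 with 1% DMSO was tested with or without test compound, with ethidium bromide as intercalator control. Samples were equilibrated at 78 °C for 10 min, then raised 1 °C every 2 min. Absorbance was recorded on a spectrophotometer with a thermoelectric cell holder, and compound-only absorbance was subtracted to give Tm.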

HCV NS3 protease = details: read-out: IC50, HCV NS3 protease; cited from earlier work
[2] = target: Angiotensin converting enzyme; details: read-out: IC50, Angiotensin converting enzyme; cited from earlier work
[3] = target: HIV reverse transcriptase; details: read-out: IC50, HIV reverse transcriptase; cited from earlier work
[4] = system: mouse Lewis lung cancer allografts; details: dose-dependent in the range of 4 and 20 mg/kg, syngenic mice; cited from earlier work
[5] = system: human DU145 prostate cancer (PCa) xenografts; details: cited from earlier work

With `O=C(OC[C@H]1O[C@@H](OC(=O)c2cc(O)c(O)c(O)c2)[C@H](OC(=O)c2cc(O)c(O)c(O)c2)[C@@H](OC(=O)c2cc(O)c(O)c(O)c2)[C@@H]1OC(=O)c1cc(O)c(O)c(O)c1)c1cc(O)c(O)c(O)c1` [PGG, 1,2,3,4,6-penta-O-galloyl-β-D-glucose] the pIC50 (human pol κ) was 7.52, the “Mode of Inhibition, pol κ, DNA template-primer” value (human pol κ) was “Non-competitive for DNA template-primer” and the “Mode of Inhibition, pol κ, dNTP” value (human pol κ) was “Non-competitive for dNTP”. For the same molecule, the “effect on pol κ activity” value (human pol κ; 100 and 1,000 nM PGG, Fig. 1C) was “significantly inhibit”, the pKi (human pol κ; with respect to DNA template-primer) was 8.03 and the pKi (human pol κ; with respect to dNTP) was 7.82. The “effect of 0.05% NP-40 on the inhibitory effect on pol κ” value (human pol κ; PGG 10 and 100 nM, supplemental Table S1) was “not reversed”, the “effect of poly(rC) or BSA on the inhibitory effect on pol κ” value (human pol κ; poly(rC) 50 μM, BSA 200 μg/ml) was “neither poly(rC) nor BSA influenced” and the “effect on pol δ activity” value (human pol δ; 100 and 1,000 nM PGG, Fig. 1C) was “significantly inhibit”. The pIC50 (human pol δ; IC50, pol δ, range stated for replicative pols (α, δ and ε) together) was > 7.00 and 7.18 to 7.89, the “inhibition of del-1 pol λ activity” value (del-1 pol λ (133–575)) was “dose-dependently inhibited” and the pIC50 (del-2 pol λ (245–575)) was 6.93. For the same molecule, the “effect on T4 pol activity” value (T4 pol) was “not influenced”, the “effect on human topoisomerase I activity” value (human topoisomerase I) was “did not suppress” and the “effect on melting temperature (Tm) / thermal transition of dsDNA” value [1] was “no effect”. For the same molecule, the pIC50 (HCV NS3 protease) was 5.80, the pIC50 [2] was 4.14 and the pIC50 [3] was under 4.00. The “in vivo growth of Lewis lung cancer allografts” value [4] was “suppresses”, the “in vivo growth of DU145 xenografts” value ([5]; daily intra-peritoneal injection 20 mg/kg body weight, nude mice) was “suppresses” and the “effect on body weight” value ([5]; mouse, in vivo) was “without evident adverse effect”.
